Calls of active or inactive are those of the source. No cut-off for these calls is given here.
Experiments:
A498 [1] = assay: Induction of apoptosis in human A498 cells assessed as late apoptotic cells at 0.5 uM after 24 hrs by AnnexinV/FITC-propidium iodide staining-based flow cytometry (reference value: 9.6%); format: functional
Method in brief: (§1)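 Flow cytometry with annexin V-FITC/PI double labeling of A498 cells treated for 12, 24, 36 or 48 h; untreated cells served as the 0 h control. Stained in binding buffer for 15 min at room temperature in the dark, with more binding buffer added just before analysis. Annexin V+/PI− (Q4) counted as early apoptotic and annexin V+/PI+ (Q2) as late apoptotic.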

A498 [2] = assay: Induction of apoptosis in human A498 cells assessed as late apoptotic cells at 0.5 uM after 12 hrs by AnnexinV/FITC-propidium iodide staining-based flow cytometry (reference value: 9.6%); format: functional; method in brief: as §1
A498 [3] = assay: Induction of apoptosis in human A498 cells assessed as early apoptotic cells at 0.5 uM after 48 hrs by AnnexinV/FITC-propidium iodide staining-based flow cytometry (reference value: 3.9%); format: functional
UO-31 = assay: Cytotoxicity against human UO31 cells after 48 hrs by sulforhodamine B assay; format: functional; conditions: UO-31, 48 h
TK-10 = assay: Cytotoxicity against human TK10 cells after 48 hrs by sulforhodamine B assay; format: functional; conditions: TK-10, 48 h
CAKI-1 = assay: Cytotoxicity against human Caki1 cells after 48 hrs by sulforhodamine B assay; format: functional; conditions: CAKI-1, 48 h
ACHN = assay: Cytotoxicity against human ACHN cells after 48 hrs by sulforhodamine B assay; format: functional
A498 [4] = assay: Cytotoxicity against human A498 cells after 48 hrs by sulforhodamine B assay; format: functional; conditions: A498, 48 h
UACC-62 = assay: Cytotoxicity against human UACC62 cells after 48 hrs by sulforhodamine B assay; format: functional; conditions: UACC-62, 48 h
SK-MEL-5 = assay: Cytotoxicity against human SK-MEL-5 cells after 48 hrs by sulforhodamine B assay; format: functional; conditions: SK-MEL-5, 48 h
SK-MEL-28 = assay: Cytotoxicity against human SK-MEL-28 cells after 48 hrs by sulforhodamine B assay; format: functional; conditions: SK-MEL-28, 48 h
M14 = assay: Cytotoxicity against human M14 cells after 48 hrs by sulforhodamine B assay; format: functional; conditions: M14, 48 h
SNB-75 = assay: Cytotoxicity against human SNB75 cells after 48 hrs by sulforhodamine B assay; format: functional; conditions: SNB-75, 48 h
U-251 = assay: Cytotoxicity against human U251 cells after 48 hrs by sulforhodamine B assay; format: functional; conditions: U-251, 48 h
SF-295 = assay: Cytotoxicity against human SF295 cells after 48 hrs by sulforhodamine B assay; format: functional; conditions: SF-295, 48 h
SW-620 = assay: Cytotoxicity against human SW620 cells after 48 hrs by sulforhodamine B assay; format: functional; conditions: SW-620, 48 h
HCT-15 = assay: Cytotoxicity against human HCT15 cells after 48 hrs by sulforhodamine B assay; format: functional; conditions: HCT-15, 48 h
HT-29 = assay: Cytotoxicity against human HT-29 cells after 48 hrs by sulforhodamine B assay; format: functional; conditions: HT-29, 48 h
HCT-116 = assay: Cytotoxicity against human HCT116 cells after 48 hrs by sulforhodamine B assay; format: functional; conditions: HCT-116, 48 h
[5] = Cytotoxicity against human EKVX cells after 48 hrs by sulforhodamine B assay; format: functional
MOLT-4 = assay: Cytotoxicity against human MOLT4 cells after 48 hrs by sulforhodamine B assay; format: functional; conditions: MOLT-4, 48 h
A498 [6] = assay: Cell cycle arrest in human A498 cells assessed as accumulation at G2/M phase at 0.5 uM after 24 hrs by propidium iodide staining-based flow cytometry (reference value: 5.39 +/- 0.01%); format: functional
A498 [7] = assay: Cell cycle arrest in human A498 cells assessed as accumulation at G0/G1 phase at 0.5 uM after 48 hrs by propidium iodide staining-based flow cytometry (reference value: 78.70 +/- 0.02%); format: functional
A498 [8] = assay: Antitumor activity against human A498 cells xenografted in ip dosed BALB/cAnN.Cg-Foxn1nu/CrlNarl nude mouse assessed as suppression of tumor growth administered qd for 5 times a week for 28 days measured every 7 days; format: functional, organism-based
Method in brief: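 Male nude mice (18–20 g, 4–6 weeks) were inoculated subcutaneously with A498 cells, 2 × 10⁶ per mouse in 0.1 mL PBS. Once tumors reached 100 mm³, mice were randomized and given ip doses of 30 or 60 mg/kg, 5 times per week for 4 weeks. Body weight and tumor size were recorded every 7 days over 28 days. Volume = 1/2 ([…]).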

A498 [9] = assay: Induction of apoptosis in human A498 cells assessed as increase in cytochrome C level at 0.5 uM after 6 to 48 hrs by Western blotting analysis; format: functional, cell-based
Method in brief: (§2)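 A498 cells exposed for 6, 12, 24, 36 or 48 h, then washed in PBS and lysed. Lysates were held on ice for 30 min and spun at 12 000g for 20 min. Supernatant protein was measured by Bradford assay, run on 10% SDS-PAGE and transferred to nitrocellulose. Blots were probed for AIF, Endo G, Apaf-1, cytochrome c, caspase 9 and caspase 3, with β-actin as loading control; n = 3 independent experiments.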

A498 [10] = assay: Induction of apoptosis in human A498 cells assessed as increase in AIF level at 0.5 uM after 6 to 48 hrs by Western blotting analysis; format: functional, cell-based; method in brief: as §2
A498 [11] = assay: Induction of apoptosis in human A498 cells assessed as increase in Endo G level at 0.5 uM after 6 to 48 hrs by Western blotting analysis; format: functional, cell-based; method in brief: as §2
A498 [12] = assay: Cell cycle arrest in human A498 cells assessed as accumulation at G2/M phase at 0.5 uM after 48 hrs by propidium iodide staining-based flow cytometry (reference value: 5.39 +/- 0.01%); format: functional
A498 [13] = assay: Cytotoxicity against human A498 cells after 48 hrs by MTT assay; format: functional, cell-based
[14] = Cytotoxicity against human Hep3B cells after 48 hrs by MTT assay; format: functional, cell-based, Hep 3B2
[15] = read-out: pLC50 (the source's name) (converted)

OCc1ccc(Cn2c3ccccc3c3oc(CO)cc32)o1
Activity (A498 [1]): 15.6% | Activity (A498 [2]): 10% | Activity (A498 [3]): 41% | GI50 (UO-31): 50.1 µM | CC50 (UO-31; [15]): > 100 µM | TGI (UO-31; read-out: pTGI): > 100 µM | GI50 (TK-10): 0.537 µM | CC50 (TK-10; [15]): > 100 µM | TGI (TK-10; read-out: pTGI (converted)): 3.24 µM | GI50 (CAKI-1): 51.3 µM | CC50 (CAKI-1; [15]): > 100 µM | TGI (CAKI-1; read-out: pTGI): > 100 µM | GI50 (ACHN): 79.4 µM | CC50 (ACHN; [15]): > 100 µM | TGI (ACHN; read-out: pTGI): > 100 µM | GI50 (A498 [4]): 0.141 µM | CC50 (A498 [4]; read-out: pLC50 (converted)): 0.661 µM | TGI (A498 [4]; read-out: pTGI (converted)): 0.302 µM | GI50 (UACC-62): 3.24 µM | CC50 (UACC-62; [15]): > 100 µM | TGI (UACC-62; read-out: pTGI): > 100 µM | GI50 (SK-MEL-5): > 100 µM | CC50 (SK-MEL-5; [15]): > 100 µM | TGI (SK-MEL-5; read-out: pTGI): > 100 µM | GI50 (SK-MEL-28): > 100 µM | CC50 (SK-MEL-28; [15]): > 100 µM | TGI (SK-MEL-28; read-out: pTGI): > 100 µM | GI50 (M14): 13.2 µM | CC50 (M14; [15]): > 100 µM | TGI (M14; read-out: pTGI): > 100 µM | GI50 (SNB-75): 46.8 µM | CC50 (SNB-75; [15]): > 100 µM | TGI (SNB-75; read-out: pTGI): > 100 µM | GI50 (U-251): 30.9 µM | CC50 (U-251; [15]): > 100 µM | TGI (U-251; read-out: pTGI): > 100 µM | GI50 (SF-295): 26.9 µM | CC50 (SF-295; [15]): > 100 µM | TGI (SF-295; read-out: pTGI): > 100 µM | GI50 (SW-620): > 100 µM | CC50 (SW-620; [15]): > 100 µM | TGI (SW-620; read-out: pTGI): > 100 µM | GI50 (HCT-15): 87.1 µM | CC50 (HCT-15; [15]): > 100 µM | TGI (HCT-15; read-out: pTGI): > 100 µM | GI50 (HT-29): 41.7 µM | CC50 (HT-29; [15]): > 100 µM | TGI (HT-29; read-out: pTGI): > 100 µM | GI50 (HCT-116): 0.912 µM | CC50 (HCT-116; [15]): > 100 µM | TGI (HCT-116; read-out: pTGI): > 100 µM | GI50 [5]: 24 µM | CC50 [5, 15]: > 100 µM | TGI ([5]; read-out: pTGI): > 100 µM | GI50 (MOLT-4): 77.6 µM | CC50 (MOLT-4; [15]): > 100 µM | TGI (MOLT-4; read-out: pTGI): > 100 µM | Activity (A498 [6]): 11.37% | Activity (A498 [7]): 71.26% | Activity (A498 [8]): Dose-dependent effect | Activity (A498 [9]): Active | Activity (A498 [10]): Active | Activity (A498 [11]): Active | Activity (A498 [12]): 18.09% | Activity (A498 [13]): Dose-dependent effect | IC50 (A498 [13]; A498, 48 h): 0.21 µM | IC50 [14]: > 50 µM

— ChEMBL document CHEMBL2412970, “Synthesis and anticancer activity of 2,4-disubstituted furo[3,2-b]indole derivatives” (Eur J Med Chem, 2013)
